Laboratory results taken from ChEMBL document CHEMBL4270576, “Discovery of a benzenesulfonamide-based dual inhibitor of microsomal prostaglandin E2 synthase-1 and 5-lipoxygenase that favorably modulates lipid mediator biosynthesis in inflammation” (Eur J Med Chem, 2018).

What was measured:
Prostaglandin E synthase = target: T1, Prostaglandin E synthase (Homo sapiens, UniProt O14684); assay: Inhibition of mPGES-1 isolated from microsomes of interleukin-1 beta-stimulated human A549 cells using PGH2 as substrate preincubated for 15 mins followed by substrate addition measured after 1 min by RP-HPLC analysis
T1 sequence (O14684 whole entry): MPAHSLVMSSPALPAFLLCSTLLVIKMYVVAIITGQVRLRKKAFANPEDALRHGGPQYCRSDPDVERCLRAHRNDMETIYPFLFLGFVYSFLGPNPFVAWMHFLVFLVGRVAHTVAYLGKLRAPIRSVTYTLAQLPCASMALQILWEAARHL
In short: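 Microsomes from A549 cells treated with IL-1β (1 ng/ml, 72 h), diluted in 0.1 M potassium phosphate pH 7.4 with 2.5 mM glutathione. Pre-incubated 15 min with compound or DMSO, then 20 µM PGH2 (final) for 1 min at 4 °C. IC50 from 4-5 concentrations.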

[1] = target: T2, Polyunsaturated fatty acid 5-lipoxygenase (Homo sapiens) (UniProt P09917); assay: Inhibition of recombinant human 5-LO expressed in Escherichia coli BL21 (DE3) using arachidonic acid as substrate assessed as residual activity preincubated for 10 mins followed by CaCl2 and substrate addition measured after 10 mins by RP-HPLC analysis
T2 sequence (whole entry): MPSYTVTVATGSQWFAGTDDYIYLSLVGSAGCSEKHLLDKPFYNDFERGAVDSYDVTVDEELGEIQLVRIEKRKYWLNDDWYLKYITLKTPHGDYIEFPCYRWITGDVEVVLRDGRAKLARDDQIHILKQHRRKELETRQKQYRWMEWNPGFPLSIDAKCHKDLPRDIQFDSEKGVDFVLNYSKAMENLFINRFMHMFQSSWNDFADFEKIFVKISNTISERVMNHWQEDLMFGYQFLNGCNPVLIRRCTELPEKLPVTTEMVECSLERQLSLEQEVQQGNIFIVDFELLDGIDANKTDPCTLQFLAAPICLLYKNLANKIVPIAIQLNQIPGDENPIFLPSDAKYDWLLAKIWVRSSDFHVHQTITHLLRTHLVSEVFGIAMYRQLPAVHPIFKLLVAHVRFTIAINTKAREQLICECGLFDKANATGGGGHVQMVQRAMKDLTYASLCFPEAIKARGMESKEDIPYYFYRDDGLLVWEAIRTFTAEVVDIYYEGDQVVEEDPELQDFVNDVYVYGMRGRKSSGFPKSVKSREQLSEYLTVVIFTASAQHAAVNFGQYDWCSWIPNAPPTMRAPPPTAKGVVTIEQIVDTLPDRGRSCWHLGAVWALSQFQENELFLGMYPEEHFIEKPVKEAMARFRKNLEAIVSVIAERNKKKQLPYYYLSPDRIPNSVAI
In short: (§1)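 Human recombinant 5-LO from E. coli BL21(DE3), ATP-agarose semi-purified (0.5 µg/ml), pre-incubated with compound or 0.1% DMSO at 4 °C. It was pre-warmed 30 s at 37 °C, then started with 2 mM CaCl2 plus 20 µM AA. Stopped after 10 min with ice-cold methanol; products by RP-HPLC. Residual activity at 10 µM; IC50 from 4-5 concentrations; n=3-4.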

[2] = target: T3, Polyunsaturated fatty acid 5-lipoxygenase (Homo sapiens, UniProt P09917); assay: Inhibition of 5-LO in human neutrophils using arachidonic acid as substrate assessed as reduction in 5-LO product formation preincubated for 15 mins followed by substrate addition measured after 10 mins in presence of Ca2+ ionophore A23187 by HPLC analysis
T3 sequence (P09917 whole entry): T2 sequence (whole entry)
In short: (§2)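 Human neutrophils (5 × 10^6 in 1 ml PBS with 1 mg/ml glucose) pre-incubated 15 min at 37 °C with compound or 0.1% DMSO, then activated with 1 mM CaCl2 and 2.5 µM A23187, with or without 20 µM AA; 5-LO products measured after 10 min. Residual activity at 10 µM; IC50 by nonlinear regression from 4-5 concentrations; mean ± SEM, n=3-4.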

[3] = target: T2, Polyunsaturated fatty acid 5-lipoxygenase (Homo sapiens); assay: Inhibition of 5-LO in human neutrophils using arachidonic acid as substrate assessed as residual activity preincubated for 15 mins followed by substrate addition measured after 10 mins in presence of Ca2+ ionophore A23187 by HPLC analysis; in short: as §2
[4] = target: T4, Prostaglandin E synthase (Homo sapiens) (UniProt O14684); assay: Inhibition of mPGES-1 isolated from microsomes of interleukin-1 beta-stimulated human A549 cells assessed as residual activity at 10 uM using PGH2 as substrate preincubated for 15 mins followed by substrate addition measured after 1 min by RP-HPLC analysis
T4 sequence (whole entry): T1 sequence (O14684 whole entry)

[5] = target: T3, Polyunsaturated fatty acid 5-lipoxygenase; assay: Inhibition of recombinant human 5-LO expressed in Escherichia coli BL21 (DE3) using arachidonic acid as substrate preincubated for 10 mins followed by CaCl2 and substrate addition measured after 10 mins by RP-HPLC analysis; in short: as §1

SMILES | IC50 (Prostaglandin E synthase) | Activity [1] | IC50 [2] | Activity [3] | Activity [4] | IC50 [5]
O=C(O)c1ccc(N(Cc2cccs2)S(=O)(=O)c2ccc(-c3ccccc3)cc2)cc1 | 4.7 µM | 66.4% | 4.4 µM |  |  | 
Cc1ccc(S(=O)(=O)N(Cc2ccsc2)c2ccc(C(=O)O)cc2)cc1 |  | 106% |  | 98.2% | 90.7% | 
O=C(O)c1ccc(N(CC2CCCCC2)S(=O)(=O)c2ccc(F)cc2)cc1 |  | 109% |  | 98.7% | 88.9% | 
O=C(O)c1ccc(N(Cc2ccccc2)S(=O)(=O)c2ccc(-c3ccccc3)cc2)cc1 | 4 µM | 96.2% | 3.3 µM |  |  | 
O=C(O)c1ccc(N(Cc2cnc3ccccc3c2)S(=O)(=O)c2ccc(-c3ccccc3)cc2)cc1 | 4.7 µM | 75% | 2.1 µM |  |  | 
COc1cccc(CN(c2ccc(C(=O)O)cc2)S(=O)(=O)c2ccc(-c3ccccc3)cc2)c1 | 6.2 µM | 78.6% | 1.3 µM |  |  | 
Cc1ccc(S(=O)(=O)N(Cc2ccc(Cl)cc2)c2ccc(C(=O)O)cc2)cc1 |  | 100% |  | 83.2% | 71.2% | 
O=C(O)c1ccc(N(Cc2cccs2)S(=O)(=O)c2ccc(F)cc2)cc1 |  | 86.7% |  | 94.6% | 96.5% | 
COc1ccc(CN(c2ccc(C(=O)O)cc2)S(=O)(=O)c2ccc(C)cc2)cc1OC |  | 93.2% |  | 110% | 95.7% | 
CCCCCCN(c1ccc(C(=O)O)cc1)S(=O)(=O)c1ccc(-c2ccccc2)cc1 | 1.9 µM | 105% | 1.5 µM |  |  | 
O=C(O)c1ccc(N(CC2CCCCC2)S(=O)(=O)c2ccc(Oc3ccccc3)cc2)cc1 | 2.6 µM | 72% | 5.4 µM |  |  | 
Cc1ccc(S(=O)(=O)N(Cc2ccccc2)c2ccc(C(=O)O)cc2)cc1 |  | 81.1% |  | 75.7% | 91.3% | 
O=C(O)c1ccc(N(Cc2cccs2)S(=O)(=O)c2ccc(C(=O)O)cc2)cc1 |  | 93% |  | 112% | 94.6% | 
Cc1ccc(S(=O)(=O)N(Cc2ccc(Oc3ccccc3)cc2)c2ccc(C(=O)O)cc2)cc1 | 5.3 µM | 61.4% | 3.5 µM |  |  | 
O=C(O)c1ccc(N(CC2CCCCC2)S(=O)(=O)c2ccc(-c3ccccc3)cc2)cc1 | 3.2 µM | 57.5% | 3.4 µM |  |  | 
CC(C)(C)c1ccc(CN(c2ccc(C(=O)O)cc2)S(=O)(=O)c2ccc(-c3ccccc3)cc2)cc1 | 1.2 µM |  | 0.3 µM |  |  | 5.6 µM
Cc1ccc(S(=O)(=O)N(Cc2ccccc2Cl)c2ccc(C(=O)O)cc2)cc1 |  | 115% |  | 95.2% | 71.7% | 
CCCCCCN(c1ccc(C(=O)O)cc1)S(=O)(=O)c1ccc(C)cc1 |  | 86.1% |  | 65.2% | 79.9% | 
Cc1ccc(S(=O)(=O)N(Cc2c(F)cccc2Cl)c2ccc(C(=O)O)cc2)cc1 |  | 86.7% |  | 75.4% | 85.7% | 
O=C(O)c1ccc(N(Cc2ccc3ccccc3c2)C(=O)c2ccc(-c3ccccc3)cc2)cc1 | 2.9 µM | 78% | 1.7 µM |  |  | 
Cc1ccc(S(=O)(=O)N(Cc2ccc3ccccc3c2)c2ccc(C(=O)O)cc2)cc1 |  | 96.7% | 4.8 µM |  | 52.8% | 
Cc1ccc(S(=O)(=O)N(Cc2ccc(Cl)c(Cl)c2)c2ccc(C(=O)O)cc2)cc1 | 6.3 µM | 97.6% | 2.4 µM |  |  | 
CCCCN(c1ccc(C(=O)O)cc1)S(=O)(=O)c1ccc(-c2ccccc2)cc1 |  | 115% | 4 µM |  | 52.6% | 

SMILES | IC50 (Prostaglandin E synthase) | Activity [1] | IC50 [2] | Activity [3] | Activity [4] | IC50 [5]
CCCCCCCCN(c1ccc(C(=O)O)cc1)S(=O)(=O)c1ccc(-c2ccccc2)cc1 | 5 µM |  | 0.5 µM |  |  | 5.2 µM
O=C(O)c1ccc(N(Cc2ccc(OCc3ccccc3)cc2)S(=O)(=O)c2ccc(-c3ccccc3)cc2)cc1 | 6.5 µM |  | 0.5 µM |  |  | 6.6 µM
CC(C)(C)C#Cc1ccc(S(=O)(=O)N(Cc2ccc(C(C)(C)C)cc2)c2ccc(C(=O)O)cc2)cc1 | 2.7 µM |  | 0.9 µM |  |  | 2.3 µM
O=C(O)c1ccc(N(Cc2cccs2)S(=O)(=O)c2ccc(-c3ccc4ccccc4c3)cc2)cc1 |  | 71.9% |  | 69.7% | 76.7% | 
O=C(O)CCc1ccc(N(Cc2ccc3ccccc3c2)S(=O)(=O)c2ccc(-c3ccccc3)cc2)cc1 | 0.7 µM |  | 1.8 µM |  |  | 5.5 µM
Cc1ccc(S(=O)(=O)N(Cc2cccs2)c2ccc(CC(=O)O)cc2)cc1 |  | 97% |  | 102% | 96.4% | 
O=C(O)c1ccc(N(Cc2cccs2)S(=O)(=O)c2ccc(Cl)cc2)cc1 |  | 86.1% |  | 97.2% | 96.7% | 
Cc1ccc(CN(c2ccc(C(=O)O)cc2)S(=O)(=O)c2ccc(C)cc2)cc1 |  | 93.4% |  | 96.7% | 82.8% | 
O=C(O)c1ccc(N(Cc2ccoc2)S(=O)(=O)c2ccc(-c3ccccc3)cc2)cc1 |  | 110% | 8.4 µM |  | 56.8% | 
Cc1ccc(CN(c2ccc(C(=O)O)cc2)S(=O)(=O)c2ccc(-c3ccccc3)cc2)cc1 | 5.2 µM | 65.6% | 1 µM |  |  | 
O=C(O)Cc1ccc(N(Cc2ccc3ccccc3c2)S(=O)(=O)c2ccc(-c3ccccc3)cc2)cc1 | 1.1 µM |  | 3.4 µM |  |  | 8.7 µM
Cc1ccc(S(=O)(=O)N(Cc2cccs2)c2ccc(C(=O)O)cc2)cc1 |  | 92.7% |  | 104% | 92.5% | 
O=C(O)c1ccc(N(Cc2ccc3c(c2)OCO3)S(=O)(=O)c2ccc(-c3ccccc3)cc2)cc1 | 1.9 µM | 88.4% | 3.2 µM |  |  | 
O=C(O)c1ccc(N(Cc2cccc(Oc3ccccc3)c2)S(=O)(=O)c2ccc(Oc3ccccc3)cc2)cc1 | 0.8 µM |  | 1 µM |  |  | 6 µM
O=C(O)c1ccc(N(Cc2cccc(Oc3ccccc3)c2)S(=O)(=O)c2ccc(-c3ccccc3)cc2)cc1 | 3.8 µM |  | 0.3 µM |  |  | 7.2 µM
O=C(O)c1ccc(N(Cc2ccc3ccccc3c2)S(=O)(=O)c2ccc(-c3ccccc3)cc2)cc1 | 0.3 µM |  | 1.1 µM |  |  | 6.4 µM
CCCCN(c1ccc(C(=O)O)cc1)S(=O)(=O)c1ccc(C)cc1 |  | 99.1% |  | 112% | 79.9% | 
CC(C)(C)c1ccc(CN(c2ccc(C(=O)O)cc2)S(=O)(=O)c2ccc(C(C)(C)C)cc2)cc1 | 3.2 µM | 50.2% | 0.7 µM |  |  | 
O=C(O)c1ccc(N(Cc2ccc3c(c2)OCCO3)S(=O)(=O)c2ccc(-c3ccccc3)cc2)cc1 | 1.6 µM | 117% | 1.1 µM |  |  | 
Cc1ccc(S(=O)(=O)N(Cc2cccc(Cl)c2)c2ccc(C(=O)O)cc2)cc1 |  | 107% |  | 84.7% | 74.1% | 
Cc1ccc(S(=O)(=O)N(CC2CCCCC2)c2ccc(C(=O)O)cc2)cc1 |  | 91.4% |  | 76.9% | 91.6% | 
Cc1ccc(S(=O)(=O)N(Cc2ccccc2)c2ccc(C(=O)NS(=O)(=O)c3ccccc3)cc2)cc1 | 2.7 µM | 88.9% |  | 80% |  | 
